Potentiation (% of control) data for 75 compounds are collected here from PubChem BioAssay AID1267 (The Scripps Research Institute Molecular Screening Center, 2008).

About 770 (64%) of roughly 1,200 compounds were called active. So high a share suggests a set chosen from earlier hits. A selection follows. Unmarked numbers belong to inactive results.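 The calls were made as follows: active = percent activation of the STAT3 luciferase reporter above a set limit taken from the earlier primary screen (cut at about 130% in these data); inactive = the rest.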

A short description of this assay: STAT3 reporter potentiators, retest of hits, confirmation, U3A cells, luciferase, luminescence (AID 1267).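 Also: 0% = background signal of medium plus substrate and 100% = median of IL-6 with DMSO wells.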 Particulars: IL-6 potentiation, at 5.7 µM, stronger effect = higher value, 100 means same as IL-6 alone, U3A cells lack STAT1. The procedure, abridged:
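System: U3A STAT3::luc reporter cells. Probe or stimulus: IL-6 stimulus at 33 ng/mL final. Timing: 1 h pretreatment, 6 h IL-6, 37 °C. Measured by: luminescence of luciferase reporter. Evaluation: % potentiation versus IL-6 + DMSO. Benchmarks: high control IL-6 plus DMSO wells, media-only background wells. Repeats: triplicate.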
Consider `Cc1ccc(/C=N/NC(=O)COc2ccccc2-c2ccccc2)cc1`, for which the potentiation (% of control) was 135% (active).

On to `COc1ccc([N+](=O)[O-])cc1C1NN=C(c2cccc3ccccc23)S1` (stereo not given), for which the potentiation (% of control) is 138% (active).

As for `Cc1ccc(S(=O)(=O)Nc2nc3ccccc3nc2N2CCc3ccccc3C2)cc1`, the potentiation (% of control) is 124%.

In the case of `COc1ccccc1-c1nnc(SCC(=O)N2CC(C)CC(C)C2)o1` (stereo not given), the potentiation (% of control) was 117%.

Take `Cc1nc2ccccc2cc1O`: the potentiation (% of control) was 146% (active).

With `CCOc1ccc(C2c3[nH]c4ccccc4c3CCN2Cc2cn(CC)nc2C)cc1` (stereo not given), the potentiation (% of control) was 143% (active).

As for `Cn1cccc1C(=O)Nc1nccs1`, the potentiation (% of control) was 132%.

As to `CCSc1nnc(-c2cc3c(s2)-c2ccccc2CC3)o1`, the potentiation (% of control) is 162% (active).

In the case of `O=C(O)CSCc1nc2ccccc2s1`, the potentiation (% of control) is 154% (active).

`COc1ccccc1C1C2=C(COC2=O)Nc2cc3c(cc21)OCO3` (stereo not given): the potentiation (% of control) is 124%.

With `Oc1c(C=Nc2cccc3nsnc23)ccc2ccccc12`, the potentiation (% of control) was 129%.

In the case of `Oc1cccc(C2c3[nH]c4ccccc4c3CCN2Cc2cnn(-c3ccccc3)c2)c1` (stereo not given), the potentiation (% of control) was 137% (active).

As to `Cc1csc2ncc(C(=O)N(Cc3ccccc3)c3ccccn3)c(=O)n12`, the potentiation (% of control) is 111%.

In the case of `CCCS(=O)(=O)Nc1c(C(=O)O)[nH]c2ccccc12`, the potentiation (% of control) is 170% (active).

Regarding `C/C(=N\NC(=O)CNc1cccc2ccccc12)c1ccc(Br)s1`, the potentiation (% of control) was 98.2%.

Regarding `COc1ccccc1-c1nnc(NC(=O)c2ccc3ncsc3c2)o1`, the potentiation (% of control) was 147% (active).

For the compound `Cc1cccc(N(CC(=O)N=Nc2c(O)[nH]c3ccccc23)S(C)(=O)=O)c1C`, the potentiation (% of control) was 129%.

Consider `CSc1nc(N(C)NC(=O)c2cccc(C)c2)c2ccccc2n1`, for which the potentiation (% of control) is 112%.

Take `O=[N+]([O-])c1ccc(N2CCN(S(=O)(=O)c3ccc4ccccc4c3)CC2)cc1NCc1ccco1`: the potentiation (% of control) was 123%.

For the compound `Oc1cccc2ccc(/C=C/c3ccc(Br)s3)nc12`, the potentiation (% of control) was 169% (active).

As for `Cc1ccc(Nc2nc(-c3sc(NC(=O)c4ccccc4)nc3C)cs2)cc1`, the potentiation (% of control) is 122%.

`COc1ccc(/C=N/Nc2ncnc3sc4c(c23)CCCC4)cc1O`: the potentiation (% of control) is 114%.

Turning to `COc1cccc(/C=C(/CC(=O)Nc2ccc(N3CCOCC3)cc2)c2nc3ccccc3s2)c1`, the potentiation (% of control) is 146% (active).

With `COc1ccc(-c2c3c(=O)n(C)c(=O)n(C)c3cn2-c2cccc(OC)c2)cc1`, the potentiation (% of control) was 158% (active).

As for `CCn1c(SCC(=O)N/N=C/C=C/c2ccccc2[N+](=O)[O-])nnc1-c1ccccc1`, the potentiation (% of control) is 137% (active).

Take `O=c1[nH]c(CSc2ncc(-c3ccc(F)cc3)n2Cc2ccco2)nc2ccccc12`: the potentiation (% of control) was 122%.

Take `COc1nc(N=C(N)N)nc2c(C)cccc12`: the potentiation (% of control) is 144% (active).

As to `COc1ccc(C2c3[nH]c4ccccc4c3CCN2CCCn2cccn2)cc1C` (stereo not given), the potentiation (% of control) was 142% (active).

Consider `COC(=O)c1[nH]c2ccccc2c1NS(=O)(=O)c1ccc(OC)cc1OC`, for which the potentiation (% of control) was 116%.

On to `C=CCn1c(-c2ccccc2OCC)n[nH]c1=S`, for which the potentiation (% of control) is 178% (active).

Consider `COc1cc(OC)cc(C(=O)N[C@H](C(=O)Nc2nc3ccccc3[nH]2)C(C)C)c1`, for which the potentiation (% of control) is 108%.

For `Cc1nc(N=C(N)N)nc2c(C)cccc12`, the potentiation (% of control) is 172% (active).

With `Cn1nc(-c2ccc(Cl)cc2)c2cc(C(=O)NCc3ccco3)sc21`, the potentiation (% of control) was 153% (active).

For `COC(=O)c1[nH]c2cccc(C)c2c1NC(=O)CN1CCCc2ccccc21`, the potentiation (% of control) was 128%.

As for `O=C(Nc1cc(C(F)(F)F)ccc1Cl)c1cc(C2CC2)on1`, the potentiation (% of control) is 145% (active).

With `O=C1CCCN1CCCNc1ncnc2c1[nH]c1ccccc12`, the potentiation (% of control) was 144% (active).

Take `c1ccc(-c2cn3c(n2)CCc2ccc4cccnc4c2-3)cc1`: the potentiation (% of control) is 139% (active).

Turning to `C/C(=N\c1nc2ccccc2n1C)c1cc(Cl)ccc1O`, the potentiation (% of control) is 118%.

Take `CCOC(=O)c1c(-c2cccc(C)c2)csc1NC(=O)c1c(-c2ccccc2)noc1C`: the potentiation (% of control) was 122%.

For `CCOC(=O)N1CCN(CC(=O)Nc2cc(C)nn2-c2nc3ccccc3s2)CC1`, the potentiation (% of control) is 140% (active).

In the case of `Cc1ccc(NC(=O)c2cc([N+](=O)[O-])ccc2Cl)c(O)c1`, the potentiation (% of control) was 158% (active).

Take `COc1cccc(NC(=S)C(C#N)=C2N(C)c3ccccc3N2C)c1`: the potentiation (% of control) is 122%.

`COc1cc(NS(=O)(=O)c2ccc(N/C=C(\C=O)c3nc4cc(Cl)ccc4o3)cc2)nc(OC)n1`: the potentiation (% of control) was 144% (active).

Take `COc1ccc(NC(=O)ON=C2c3ccccc3-c3ccccc32)cc1`: the potentiation (% of control) was 121%.

For `C=CCCC(=O)Nc1nc(C)c(-c2csc(Nc3ccc(Cl)cc3)n2)s1`, the potentiation (% of control) is 135% (active).

Regarding `COCCCNc1nc2c(-c3cccc(C(F)(F)F)c3)nnn2c2ccccc12`, the potentiation (% of control) is 134% (active).

For `CCCCC(=O)Nc1nc(C)c(-c2csc(Nc3ccc(Cl)cc3)n2)s1`, the potentiation (% of control) is 133%.

As to `O=C(Cc1c[nH]c2ccccc12)OCCOC(=O)Cc1c[nH]c2ccccc12`, the potentiation (% of control) is 121%.

Take `CSc1nc2sc3c(c2c(=O)[nH]1)CCc1ccccc1-3`: the potentiation (% of control) is 142% (active).

For the compound `CCOC(=O)C1CCN(c2ncnc3c2oc2ccc(Br)cc23)CC1`, the potentiation (% of control) is 138% (active).

For the compound `O=C(NCc1ccco1)c1cccn2c(=O)c3c4c(sc3nc12)CCCC4`, the potentiation (% of control) was 128%.

For the compound `Cc1ccc(C2=NN(C)c3nc4ccccc4n3C2)cc1`, the potentiation (% of control) is 151% (active).

Regarding `O=C(O)CS/C(=C\c1ccc(F)cc1)c1nc2ccccc2s1`, the potentiation (% of control) is 132%.

For `COC(=O)c1[nH]c2ccccc2c1NC(=O)CN1CCCc2ccccc21`, the potentiation (% of control) is 153% (active).

For the compound `OC(COc1ccc2ccccc2c1)CN1CCOCC1` (stereo not given), the potentiation (% of control) was 157% (active).

For the compound `Fc1ccc2nc(-c3ccccc3)nc(SCc3nnc(-c4ccccc4)o3)c2c1`, the potentiation (% of control) is 132%.

As for `CC(C)CNC(=O)COC(=O)/C=C/c1ccccc1[N+](=O)[O-]`, the potentiation (% of control) was 126%.

Take `CC(=O)Nc1ccc(NC(=O)COc2ccccc2C(=O)Nc2cccc(Cl)c2Cl)cc1`: the potentiation (% of control) was 143% (active).

Turning to `COc1ccccc1N1CCN(C(=O)c2cc3c(-c4ccc(Cl)cc4)nn(C)c3s2)CC1`, the potentiation (% of control) was 125%.

`Cc1cccc(C(=O)N2CCc3c([nH]c4ccccc34)C2CC(C)C)n1` (stereo not given): the potentiation (% of control) was 159% (active).

In the case of `CSCCC(NC(=O)c1ccco1)C(=O)OCC(=O)Nc1ncc(Cl)c(C)c1Cl` (stereo not given), the potentiation (% of control) was 124%.

With `CCOC(=O)CN(C)Cc1c[nH]c2ccccc12`, the potentiation (% of control) is 157% (active).

`Cc1ccc(N=Nc2c(C)[nH]n(-c3ccccc3)c2=O)cc1`: the potentiation (% of control) is 147% (active).

For the compound `NC(=O)CSc1c[nH]c2ccccc12`, the potentiation (% of control) is 165% (active).

Consider `Cc1ccc(OCc2nnc(SC3CCc4ccccc4C3=O)n2C)cc1` (stereo not given), for which the potentiation (% of control) was 151% (active).

Regarding `Cc1ccc(-c2cc(C(=O)Nc3nn[nH]n3)c3ccccc3n2)c(C)c1`, the potentiation (% of control) is 121%.

Turning to `N#Cc1c(C(F)(F)F)cc(-c2ccc(Cl)cc2)nc1SCC(=O)O`, the potentiation (% of control) was 159% (active).

Regarding `Cc1cccc(C(=O)Nc2nnc(Cc3c[nH]c4ccccc34)s2)c1`, the potentiation (% of control) was 150% (active).

On to `N#Cc1ccccc1NC(=O)COc1c(Br)cc(Br)c2cccnc12`, for which the potentiation (% of control) was 162% (active).

Take `O=C(C1CCN(S(=O)(=O)Cc2ccccc2)CC1)N1CCCc2ccccc21`: the potentiation (% of control) is 118%.

Consider `CN1CCN(c2ccc([N+](=O)[O-])c(Sc3nc4ccccc4[nH]3)c2)CC1`, for which the potentiation (% of control) is 107%.

Regarding `COc1ccc(C)cc1NC(=O)c1[nH]c(C)c(C(C)=O)c1C`, the potentiation (% of control) was 144% (active).

Turning to `COc1ccc(Cl)cc1NC(=O)c1oc(C)nc1C`, the potentiation (% of control) is 147% (active).

For the compound `CCNCc1cc2cc(C)ccc2[nH]c1=O`, the potentiation (% of control) is 120%.

Consider `CN1C(=O)/C(=C\c2cc(Br)cs2)c2ccccc21`, for which the potentiation (% of control) was 190% (active).
